# Measurements from ChEMBL document CHEMBL2010801, “Semisynthesis and antimicrobial activity of novel guttiferone-A derivatives” (Bioorg Med Chem, 2012).
# The source made the active and inactive calls. The rule behind the calls is not given here.
# How the values were obtained:
# [1] = tested on: Staphylococcus aureus; assay: Antimicrobial activity against Staphylococcus aureus ATCC 6538 after 24 hrs by broth microdilution method; assay type: functional; details: for MIC50 / MIC: ATCC 6538, 24 h; for MIC: read-out: MIC100
# How it was run: (§1)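 Microplate broth microdilution with a serial dilution series of compounds, using chloramphenicol as the antibacterial control. Bacterial plates were incubated at 35 °C for 24 h.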
# [2] = tested on: Staphylococcus epidermidis; assay: Antimicrobial activity against Staphylococcus epidermidis ATCC 12228 after 24 hrs by broth microdilution method; assay type: functional; how it was run: as §1
# [3] = tested on: Bacillus cereus; assay: Antimicrobial activity against Bacillus cereus ATCC 11778 after 24 hrs by broth microdilution method; assay type: functional; details: for MIC50 / MIC: ATCC 11778, 24 h; for MIC: read-out: MIC100; how it was run: as §1
# [4] = tested on: Pseudomonas aeruginosa; assay: Antimicrobial activity against Pseudomonas aeruginosa ATCC 9027 after 24 hrs by broth microdilution method; assay type: functional; how it was run: as §1
# [5] = tested on: Salmonella typhimurium; assay: Antimicrobial activity against Salmonella typhimurium ATCC 14028 after 24 hrs by broth microdilution method; assay type: functional; how it was run: as §1
# [6] = tested on: Escherichia coli; assay: Antimicrobial activity against Escherichia coli ATCC 25922 after 24 hrs by broth microdilution method; assay type: functional; how it was run: as §1
# [7] = tested on: Proteus mirabilis; assay: Antimicrobial activity against Proteus mirabilis ATCC 25933 after 24 hrs by broth microdilution method; assay type: functional; how it was run: as §1
# [8] = tested on: Candida albicans; assay: Antifungal activity against Candida albicans ATCC 09548 after 24 hrs by broth microdilution method; assay type: functional
# How it was run: (§2)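 Broth microdilution in microplates with a serial dilution series of compounds. Amphotericin B served as the fungicidal control and fluconazole as the fungistatic control. Yeast plates were incubated at 37 °C for 24 h.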
# [9] = tested on: Pichia kudriavzevii; assay: Antifungal activity against Candida krusei ATCC 6258 after 24 hrs by broth microdilution method; assay type: functional; how it was run: as §2
# [10] = tested on: Candida parapsilosis; assay: Antifungal activity against Candida parapsilosis ATCC 69548 after 24 hrs by broth microdilution method; assay type: functional; how it was run: as §2
# [11] = tested on: Nakaseomyces glabratus; assay: Antifungal activity against Candida glabrata ATCC 90030 after 24 hrs by broth microdilution method; assay type: functional; how it was run: as §2
# [12] = tested on: Candida tropicalis; assay: Antifungal activity against Candida tropicalis ATCC 750 after 24 hrs by broth microdilution method; assay type: functional; how it was run: as §2
# [13] = tested on: Cryptococcus neoformans; assay: Antifungal activity against Cryptococcus neoformans ATCC 90012 after 24 hrs by broth microdilution method; assay type: functional; how it was run: as §2
# [14] = tested on: Trichophyton tonsurans; assay: Antifungal activity against Trichophyton tonsurans after 48 hrs by broth microdilution method; assay type: functional
# How it was run: (§3)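 Broth microdilution against filamentous fungi with serially diluted compounds. Amphotericin B (fungicidal) and fluconazole (fungistatic) were run as controls. Plates were incubated at 30 °C for 48 h.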
# [15] = tested on: Nannizzia gypsea; assay: Antifungal activity against Microsporum gypseum after 48 hrs by broth microdilution method; assay type: functional; how it was run: as §3
# [16] = Cytotoxicity against human PBMC after 48 hrs by MTT assay; assay type: cell-based; details: PBMC (peripheral blood mononuclear cells)
# How it was run: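 Normal human PBMC from healthy volunteers were isolated by Ficoll-Hypaque density gradient and seeded at 2.4 × 10⁶ cells/mL. Compounds were added at 100 to 0.06 and cells held 48 h at 37 °C, 5% CO₂. MTT was then added for 4 h, formazan dissolved in DMSO and A560 read. Untreated cells were taken as 100% viability. CC50 was obtained by linear regression.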
# [17] = tested on: Staphylococcus aureus; assay: Ratio of MIC100 for chloramphenicol to MIC100 of compound for Staphylococcus aureus ATCC 6538 after 24 hrs by broth microdilution method; assay type: functional
# [18] = Salmonella enterica subsp. enterica serovar Typhimurium
# [19] = Salmonella enterica, ATCC 14028, 24 h
SMILES,MIC50 ([1]; read-out: MIC50),MIC50 [2],MIC100 [2],MIC100 [4],"MIC100 [5, 18]","MIC50 [5, 19]",MIC100 [6],"MIC50 ([6]; ATCC 25922, 24 h)",MIC50 [7],MIC100 [7],MIC50 [8],MIC100 [8],MIC100 [10],MIC100 [11],MIC50 [12],MIC100 [12],MIC50 [14],CC50 at 48 h [16],MIC50 [3],MIC [3],further results
CC(C)=CCC[C@]1(C)[C@@H](CC=C(C)C)C[C@@]2(CC=C(C)C)C(=O)C(C(=O)c3ccc(OC(=O)c4ccccc4)c(OC(=O)c4ccccc4)c3)=C(O)[C@]1(CC=C(C)C)C2=O,1540 µM,inactive,inactive,inactive,inactive,49.3 µM,inactive,48 µM,inactive,inactive,inactive,inactive,inactive,inactive,inactive,inactive,inactive,> 123 µM,–,–,"MIC100 [1]: inactive; MIC100 [3]: inactive; MIC50 [9]: inactive; MIC100 [9]: inactive; MIC50 [10]: inactive; MIC50 [11]: inactive; MIC100 [13]: inactive; MIC50 ([13]; ATCC 90012, 24 h): 49.3 µM; MIC100 [14]: inactive; MIC50 [15]: inactive; MIC100 [15]: inactive"
O=C(N[C@H](CO)[C@H](O)c1ccc([N+](=O)[O-])cc1)C(Cl)Cl [CHLORAMPHENICOL],6030 µM,–,–,–,–,15.1 µM,–,1510 µM,–,–,–,–,–,–,–,–,–,–,4820 µM,77.4 µM,"MIC [1]: 12 µM; MIC50 ([4]; ATCC 9027, 24 h): 48.3 µM; MIC ([5]; Salmonella enterica, ATCC 14028, 24 h, read-out: MIC100): 6.03 µM; MIC ([6]; ATCC 25922, 24 h, read-out: MIC100): 12.1 µM; MIC50 ([7]; ATCC 25933, 24 h): 24.1 µM; MIC ([7]; ATCC 25933, 24 h, read-out: MIC100): 48.3 µM"
CC(C)=CCC[C@]1(C)[C@@H](CC=C(C)C)C[C@@]2(CC=C(C)C)C(=O)C(C(=O)c3ccc(OC(=O)OC(C)(C)C)c(O)c3)=C(O)[C@]1(CC=C(C)C)C2=O,–,inactive,inactive,inactive,inactive,–,inactive,555 µM,inactive,inactive,inactive,inactive,inactive,inactive,inactive,inactive,55 µM,> 142 µM,1800 µM,28.4 µM,"MIC50 [1]: 18 µM; MIC50 ([4]; ATCC 9027, 24 h): 58.2 µM; MIC50 ([5]; Salmonella enterica, ATCC 14028, 24 h, read-out: MIC50): 57 µM; MIC50 ([9]; ATCC 6258, 24 h): 56.9 µM; MIC50 ([11]; ATCC 90030, 24 h): 56.9 µM; MIC50 ([13]; ATCC 90012, 24 h, read-out: MIC50): 555 µM; MIC ([13]; ATCC 90012, 24 h, read-out: MIC100): 1.82 µM; MIC ([14]; read-out: MIC100): 1820 µM; MIC ([15]; read-out: MIC100): 28.4 µM"
CC(C)=CCC[C@]1(C)[C@@H](CC=C(C)C)C[C@@]2(CC=C(C)C)C(=O)C(C(=O)c3ccc(OS(C)(=O)=O)c(OS(C)(=O)=O)c3)=C(O)[C@]1(CC=C(C)C)C2=O,51 µM,inactive,inactive,inactive,inactive,–,inactive,205 µM,inactive,inactive,inactive,inactive,inactive,inactive,inactive,inactive,3290 µM,> 132 µM,1650 µM,1.65 µM,"MIC [1]: 3.29 µM; MIC50 [4]: inactive; MIC50 [5, 18]: inactive; MIC100 [9]: inactive; MIC50 ([9]; ATCC 6258, 24 h): 52.7 µM; MIC50 [10]: inactive; MIC100 [13]: inactive; MIC50 ([13]; ATCC 90012, 24 h): 52.7 µM; MIC100 [14]: inactive; MIC50 [15]: inactive; MIC100 [15]: inactive; Ratio [17]: 3.66"
